{
  "source": "ChEMBL document CHEMBL4425094",
  "about": "“Novel Benzo[a]quinolizidine Analogs Induce Cancer Cell Death through Paraptosis and Apoptosis” (J Med Chem, 2016)",
  "key": {"PC-3 [1]": {"tested_on": "PC-3", "test": "Induction of cell cycle arrest in human PC3 cells assessed as accumulation in G0/G1 phase at 0.5 uM after 24 hrs by […]propidium iodide based flow cytometric analysis (reference value: 43.5 to 62.5 %)", "assay_type": "functional"}, "PC-3 [2]": {"tested_on": "PC-3", "test": "Induction of apoptosis in human PC3 cells assessed as late apoptotic cells at 0.5 uM after 24 hrs by Annexin V-FITC/propidium iodide based flow cytometric analysis (reference value: 1.1 %)", "assay_type": "functional", "how_it_was_run": "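PC3 cells exposed to 0.5, 1 or 2 μM for 24 h, then stained with Annexin V-FITC and PI and analyzed by FACSCalibur flow cytometry. Populations assigned as necrotic (Annexin V−/PI+), late apoptotic (double positive), normal (Annexin V−/PI−) and early apoptotic (Annexin V+/PI−). DMSO vehicle control.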"}, "PC-3 [3]": {"tested_on": "PC-3", "test": "Induction of cytoplasmic vacuolation in human PC3 cells at 1 uM after 24 hrs by phase-contrast microscopic analysis", "assay_type": "functional, cell-based", "how_it_was_run": "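PC3 cells in RPMI 1640 with 10% FBS at 37 °C, 5% CO2, treated with 1 μM agent for 0−24 h; DMSO vehicle control. Vacuole appearance, size and number followed over time by phase-contrast microscopy at constant magnification.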"}, "[4]": {"biological_target": "T1, Eukaryotic translation initiation factor 2-alpha kinase 3 (Homo sapiens) (UniProt Q9NZJ5)", "T1 sequence (whole entry)": "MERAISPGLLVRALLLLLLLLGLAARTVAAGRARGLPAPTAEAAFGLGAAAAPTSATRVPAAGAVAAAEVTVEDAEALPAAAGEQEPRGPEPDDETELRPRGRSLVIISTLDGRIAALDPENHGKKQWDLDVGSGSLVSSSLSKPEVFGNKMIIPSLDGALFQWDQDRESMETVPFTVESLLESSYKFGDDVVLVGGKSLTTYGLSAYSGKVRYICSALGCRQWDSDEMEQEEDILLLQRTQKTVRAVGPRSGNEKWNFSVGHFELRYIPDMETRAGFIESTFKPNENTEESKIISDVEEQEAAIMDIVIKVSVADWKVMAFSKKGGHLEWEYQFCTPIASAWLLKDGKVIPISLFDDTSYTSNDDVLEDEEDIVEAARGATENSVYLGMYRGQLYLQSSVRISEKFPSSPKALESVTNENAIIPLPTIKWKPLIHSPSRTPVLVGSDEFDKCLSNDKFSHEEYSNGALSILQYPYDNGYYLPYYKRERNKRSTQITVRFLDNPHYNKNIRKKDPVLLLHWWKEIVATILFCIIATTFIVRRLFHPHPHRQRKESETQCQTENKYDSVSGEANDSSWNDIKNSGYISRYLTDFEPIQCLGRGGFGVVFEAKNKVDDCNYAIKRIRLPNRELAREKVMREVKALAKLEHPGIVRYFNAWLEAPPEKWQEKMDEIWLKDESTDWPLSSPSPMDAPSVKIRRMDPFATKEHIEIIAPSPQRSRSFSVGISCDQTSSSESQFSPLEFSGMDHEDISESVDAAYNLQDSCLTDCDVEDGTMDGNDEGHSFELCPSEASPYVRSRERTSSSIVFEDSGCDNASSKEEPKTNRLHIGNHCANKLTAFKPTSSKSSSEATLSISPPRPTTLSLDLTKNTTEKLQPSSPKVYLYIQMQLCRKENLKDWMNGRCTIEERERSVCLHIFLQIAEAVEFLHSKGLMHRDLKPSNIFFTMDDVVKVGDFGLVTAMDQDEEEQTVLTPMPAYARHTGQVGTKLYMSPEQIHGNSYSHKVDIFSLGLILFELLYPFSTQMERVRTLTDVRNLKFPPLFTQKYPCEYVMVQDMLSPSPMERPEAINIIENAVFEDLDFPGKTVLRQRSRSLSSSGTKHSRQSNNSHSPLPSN", "test": "Activation of PERK phosphorylation in human PC3 cells assessed as eIF2alpha phosphorylation after 24 hrs by Western blot analysis", "assay_type": "cell-based", "how_it_was_run": "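PC3 cells in RPMI 1640 with 10% FBS, treated with compound for timed intervals. DMSO vehicle control. Lysis in RIPA buffer, 40 μg protein per lane on SDS-PAGE, transfer to nitrocellulose. Primary antibodies overnight at 4 °C, HRP-secondary 45 min, ECL detection. GAPDH or β-actin used as loading control.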"}, "PC-3M [5]": {"tested_on": "PC-3M", "test": "Antitumor activity against human PC3M-lluc-C6 cells xenografted in athymic Balb/c mouse assessed as tumor volume at 15 mg/kg, ip administered every 2 days for 18 days (reference value: 845.6 +/- 84.3 mm'3)", "assay_type": "functional"}, "PC-3M [6]": {"tested_on": "PC-3M", "test": "Induction of immature autophagy i in human PC3M-lluc-C6 cells xenografted in athymic Balb/c mouse assessed as increase in LC3 protein levels at 15 mg/kg, ip administered every 2 days for 18 days by Western blot and immunohistochemical staining method", "assay_type": "functional, organism-based", "how_it_was_run": "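Male athymic BALB/c-nu mice (6 weeks) carried subcutaneous right-flank PC3M-luc-C6 xenografts (5 × 10^6 cells). At ~0.1 cm3 they were grouped (n = 5) and given 15 mg/kg i.p. suspension every 2 days; placebo and docetaxel 15 mg/kg were controls. Tumors were analyzed by Western blot and by immunohistochemistry (anti-LC3 1:800, anti-p62 1:500, overnight 4 °C, HRP/DAB, hematoxylin counterstain).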"}},
  "note": "Calls of active or inactive are those of the source. The calls are words filed in the database; no cut-off is given here.",
  "data": [
    {"smiles": "Cc1cc(C)cc(COc2cc3c(cc2OCc2cc(C)cc(C)c2)[C@@H]2C[C@H](O)C[C@@H](C)N2CC3)c1", "note": "(racemic)", "values": [
      {"measurement": "Activity", "setting": "PC-3 [1]", "result": "63.8 - 70.2%"},
      {"measurement": "Activity", "setting": "PC-3 [2]", "result": 1.2, "unit": "%"},
      {"measurement": "Activity", "setting": "PC-3 [3]", "result": "Active"},
      {"measurement": "Activity", "setting": "[4]", "result": "Active"},
      {"measurement": "Activity", "setting": "PC-3M [5]", "result": 410.2, "unit": "mm3"},
      {"measurement": "Activity", "setting": "PC-3M [6]", "result": "Active"}
    ]}
  ]
}
